Series [1] is filed under the species Rattus norvegicus. The series is described as follows: Toxicity in CCI rat pain model assessed as side effects. In kind it is organism-based. To be noted: in vivo. The gist of the method:
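Rats with unilateral sciatic chronic constriction injury received a single intrathecal bolus via an implanted cannula 14 days after surgery, with morphine and vehicle as comparators. Compound-related behavioural observations were recorded alongside von Frey paw-withdrawal testing. Three animals per analogue.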

In series [2] the test system is Rattus norvegicus. The series is described as follows: Antiallodynic activity in CCI rat pain model assessed as efficayin ipsilateral hind paw withdrawal threshold at 0.2 nM, iv. In kind it is functional, organism-based. In a few lines:
(§1)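 Unilateral chronic constriction injury of the sciatic nerve in rats. At 14 days post-surgery, a single bolus was given via a chronically implanted intrathecal cannula; morphine and vehicle were comparators. Mechanical allodynia was measured with calibrated von Frey filaments as paw withdrawal threshold in the ipsilateral hindpaw, relative to the pre-dose value. Three animals per analogue; dose chosen from NET potency.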

Series [3] has as its system COS-7. Description: (§2) Displacement of [3H]nisoxetine from rat NET expressed in COS7 cells. In kind it is cell-based. (In general: Loss of bound radioactivity is the signal in a displacement assay; it reports binding, not function.)
Series [4] has as its target T1, Sodium-dependent noradrenaline transporter (Homo sapiens, UniProt P23975). The series is described as follows: Displacement of [3H]nisoxetine from human NET expressed in COS7 cells. Particulars: for Activity: COS-7. In kind it is cell-based. In a few lines: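 Membranes from COS-7 cells transfected with human NET were incubated with [3H]nisoxetine (4.3 nM) with or without peptide (1 nM to 100 μM, triplicate) for 1 h at RT. Filter-retained radioactivity was counted by liquid scintillation, and values are given as pIC50. Data are means of 2–5 experiments in triplicate; peptide concentration was set by calibrated HPLC at 214 nm.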

For series [5], the target named is T1, Sodium-dependent noradrenaline transporter. Particulars: COS-7.
Series [6] concerns COS-7. The series is described as follows: Inhibition of rat NET expressed in COS7 cells assessed as inhibition of [3H]norepinephrine uptake. In kind it is cell-based.
Series [7] in a line: as §2. It is filed as cell-based. Particulars: cos-7.
The target in series [8] is T1, Sodium-dependent noradrenaline transporter. Description: Inhibition of human NET expressed in COS7 cells assessed as inhibition of [3H]norepinephrine uptake at 1 uM. In kind it is cell-based. To be noted: COS-7.
In series [9] the test system is Rattus norvegicus. The series is described as follows: Antiallodynic activity in CCI rat pain model assessed as efficayin ipsilateral hind paw withdrawal threshold at 1 nM, iv after 3 hrs. It is filed as functional, organism-based. In a few lines: as §1

Activity calls are given as the source filed them.

T1 sequence (P23975 whole entry): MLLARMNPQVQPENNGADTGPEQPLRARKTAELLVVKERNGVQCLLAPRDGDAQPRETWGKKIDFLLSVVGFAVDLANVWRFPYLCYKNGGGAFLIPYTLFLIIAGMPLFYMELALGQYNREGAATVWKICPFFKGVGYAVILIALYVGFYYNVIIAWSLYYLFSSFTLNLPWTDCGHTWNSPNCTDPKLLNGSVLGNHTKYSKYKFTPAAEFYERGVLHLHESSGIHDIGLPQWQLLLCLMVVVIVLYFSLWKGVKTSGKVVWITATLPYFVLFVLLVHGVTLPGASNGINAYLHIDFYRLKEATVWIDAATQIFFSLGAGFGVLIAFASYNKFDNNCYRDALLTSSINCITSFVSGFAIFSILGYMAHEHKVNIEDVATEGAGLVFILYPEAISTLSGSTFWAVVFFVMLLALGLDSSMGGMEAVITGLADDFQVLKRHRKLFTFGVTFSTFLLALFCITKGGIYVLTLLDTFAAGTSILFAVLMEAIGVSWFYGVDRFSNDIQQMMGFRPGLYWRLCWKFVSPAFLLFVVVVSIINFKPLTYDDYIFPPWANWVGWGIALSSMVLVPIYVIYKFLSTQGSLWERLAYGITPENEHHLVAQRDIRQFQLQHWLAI

In the case of `CC(C)C[C@@H]1NC(=O)[C@H](CCCCN)NC(=O)[C@H](Cc2ccc(O)cc2)NC(=O)CNC(=O)[C@@H]2CSSC[C@H](NC1=O)C(=O)N[C@@H](Cc1cnc[nH]1)C(=O)N1CC[C@H](O)[C@H]1C(=O)N[C@H](C(=O)O)CSSC[C@H](NC(=O)[C@@H](NC(=O)CNC(=O)[C@H](N)CC(N)=O)C(C)C)C(=O)N2`, the Activity result in the series listed under Rattus norvegicus [1] is listed as “Toxic”.
Turning to `CC(C)C[C@@H]1NC(=O)[C@H](CCCCN)NC(=O)[C@H](Cc2ccc(O)cc2)NC(=O)CNC(=O)[C@@H]2CSSC[C@H](NC1=O)C(=O)N[C@@H](Cc1cnc[nH]1)C(=O)N1CC[C@H](O)[C@H]1C(=O)N[C@H](C(=O)O)CSSC[C@H](NC(=O)[C@@H](NC(=O)CNC(=O)[C@H](CC(N)=O)NC(=O)[C@@H](N)CCc1ccccc1)C(C)C)C(=O)N2`, the Activity result in the series listed under Rattus norvegicus [1] is on record as “Toxic”. The outcome in the series with Rattus norvegicus [2] was Active.
For the molecule `CCCC[C@H](N)C(=O)NCC(=O)N[C@H](C(=O)N[C@H]1CSSC[C@@H](C(=O)O)NC(=O)[C@@H]2[C@@H](O)CCN2C(=O)[C@H](Cc2cnc[nH]2)NC(=O)[C@@H]2CSSC[C@H](NC1=O)C(=O)NCC(=O)N[C@@H](Cc1ccc(O)cc1)C(=O)N[C@@H](CCCCN)C(=O)N[C@@H](CC(C)C)C(=O)N2)C(C)C`, the Activity result in the series filed under Rattus norvegicus [1] is recorded as “Toxic”.
On the same count and under the same terms, in the case of `CC(C)C[C@@H]1NC(=O)[C@H](CCCCN)NC(=O)[C@H](Cc2ccc(O)cc2)NC(=O)CNC(=O)[C@@H]2CSSC[C@H](NC1=O)C(=O)N[C@@H](Cc1cnc[nH]1)C(=O)N1CC[C@H](O)[C@H]1C(=O)N[C@H](C(=O)O)CSSC[C@H](NC(=O)[C@@H](NC(=O)CNC(=O)[C@H](CC(N)=O)NC(=O)[C@@H](N)Cc1c[nH]c3ccccc13)C(C)C)C(=O)N2` it was “Toxic”.
On to `CC(C)C[C@@H]1NC(=O)[C@H](CCCCN)NC(=O)[C@H](Cc2ccc(O)cc2)NC(=O)CNC(=O)[C@@H]2CSSC[C@H](NC1=O)C(=O)N[C@@H](Cc1cnc[nH]1)C(=O)N[C@H](CCC(=O)O)C(=O)N[C@H](C(=O)O)CSSC[C@H](NC(=O)[C@@H](NC(=O)CNC(=O)[C@@H]1CCC(=O)N1)C(C)C)C(=O)N2`, for which the result (in the series with COS-7 [3]; in series [4]) was Active.
Regarding `CC(C)C[C@@H]1NC(=O)[C@H](CCCCN)NC(=O)[C@H](Cc2ccc(O)cc2)NC(=O)CNC(=O)[C@@H]2CSSC[C@H](NC1=O)C(=O)N[C@@H](Cc1cnc[nH]1)C(=O)N1CC[C@H](O)[C@H]1C(=O)N[C@H](C(=O)O)CSSC[C@H](NC(=O)[C@@H](NC(=O)CNC(=O)[C@H](N)CCCNC(=N)N)C(C)C)C(=O)N2`, in the series listed under Rattus norvegicus [1], the Activity result is “Toxic”.
What is called pIC50 is −log10 of the IC50, conventionally taken in molar units. The term IC50 denotes the concentration that inhibits the measured activity by half. Read a low IC50 as inhibition by little substance. Turning to `CC(C)C[C@@H]1NC(=O)[C@H](CCCCN)NC(=O)[C@H](Cc2ccc(O)cc2)NC(=O)CNC(=O)[C@@H]2CSSC[C@H](NC1=O)C(=O)N[C@@H](Cc1cnc[nH]1)C(=O)N1CC[C@H](O)[C@H]1C(=O)N[C@H](C(=O)O)CSSC[C@H](NC(=O)[C@@H](NC(=O)CNC(=O)[C@@H]1CCC(=O)N1)C(C)C)C(=O)N2`, the logEC50 was -6.74 in [5] and -6.67 in the series on COS-7 [6]. Besides, in [7], the negative-log IC50 (pIC50) was found to be 6.67. Also, the result (in [8]; in the series on Rattus norvegicus [9]) was Active. Also, the Activity entry in the series listed under Rattus norvegicus [1] was “Toxic”. Further, the concentration for half-maximal inhibition (IC50) in series [4] was 0.182 µM.
As to `CC(C)C[C@@H]1NC(=O)[C@H](CCCCN)NC(=O)[C@H](Cc2ccc(O)cc2)NC(=O)CNC(=O)[C@@H]2CSSC[C@H](NC1=O)C(=O)N[C@@H](Cc1cnc[nH]1)C(=O)N[C@H](Cc1ccc(O)cc1)C(=O)N[C@H](C(=O)O)CSSC[C@H](NC(=O)[C@@H](NC(=O)CNC(=O)[C@@H]1CCC(=O)N1)C(C)C)C(=O)N2`, the result (in the series with COS-7 [3]; in [4]) was Active.
`CC(C)C[C@@H]1NC(=O)[C@H](CCCCN)NC(=O)[C@H](Cc2ccc(O)cc2)NC(=O)CNC(=O)[C@@H]2CSSC[C@H](NC1=O)C(=O)N[C@@H](Cc1cnc[nH]1)C(=O)N[C@H](CCCCN)C(=O)N[C@H](C(=O)O)CSSC[C@H](NC(=O)[C@@H](NC(=O)CNC(=O)[C@@H]1CCC(=O)N1)C(C)C)C(=O)N2`: the result (in the series with COS-7 [3]; in [4]) was Active.
For `CC(C)C[C@@H]1NC(=O)[C@H](CCCCN)NC(=O)[C@H](Cc2ccc(O)cc2)NC(=O)CNC(=O)[C@@H]2CSSC[C@H](NC1=O)C(=O)N[C@@H](Cc1cnc[nH]1)C(=O)N1Cc3ccccc3C[C@H]1C(=O)N[C@H](C(=O)O)CSSC[C@H](NC(=O)[C@@H](NC(=O)CNC(=O)[C@@H]1CCC(=O)N1)C(C)C)C(=O)N2`, the result (in the series on COS-7 [3]; in series [4]) was Active.
Turning to `CC(C)C[C@@H]1NC(=O)[C@H](CCCCN)NC(=O)[C@H](Cc2cccs2)NC(=O)CNC(=O)[C@@H]2CSSC[C@H](NC1=O)C(=O)N[C@@H](Cc1cnc[nH]1)C(=O)N1CC[C@H](O)[C@H]1C(=O)N[C@H](C(=O)O)CSSC[C@H](NC(=O)[C@@H](NC(=O)CNC(=O)[C@@H]1CCC(=O)N1)C(C)C)C(=O)N2`, in [4], the result was inactive.

Source of the values: ChEMBL document CHEMBL1154792, “chi-Conopeptide pharmacophore development: toward a novel class of norepinephrine transporter inhibitor (Xen2174) for pain” (J Med Chem, 2009).
